Assay results from ChEMBL document CHEMBL1629705, “PSI-7851, a pronucleotide of beta-D-2'-deoxy-2'-fluoro-2'-C-methyluridine monophosphate, is a potent and pan-genotype inhibitor of hepatitis C virus replication” (Antimicrob Agents Chemother, 2010).

Experiments:
Hepatitis C virus [1] = test: Antiviral activity against Hepatitis C virus harboring wild-type NS5B infected in human lunet cells by luciferase-based replicon assay; type: functional, Hepacivirus hominis
Outline: (§1)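 ET-lunet cells with the ET genotype 1b replicon, wild-type or S96T/N142T (ET replicon with these mutations electroporated into Lunet cells, selected in 0.2 mg/ml G418). 3,000 cells/well, 4 days with serially diluted compound. Firefly luciferase luminescence read-out; EC90 from dose–response.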

Hepatitis C virus [2] = test: Antiviral activity against Hepatitis C virus assessed as log reduction in viral RNA at 2 uM after 3 weeks; type: functional, Hepacivirus hominis
Outline: (§2)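 ET-lunet replicon cells seeded at 1 × 10^5/well without G418, treated at 0.1, 1 or 2 μM (final DMSO 0.5%). Passaged 1:3–1:4 every 3–4 days for 3 weeks with fresh compound. Then compound withdrawn and cells grown 3 more weeks in 0.25 mg/ml G418. HCV RNA by RT-PCR (ΔΔCt vs rRNA and DMSO controls, log change). Colonies fixed in formaldehyde and stained with crystal violet at 6 weeks.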

Influenza A virus = test: Antiviral activity against Influenza A virus (A/Viet Nam/1203/2004(H5N1)) infected in HFF by neutral red assay; type: functional, organism-based
[3] = Cytotoxicity against human BxPC3 cells assessed as effect on cellular GAPDH RNA level after 8 days by quantitative real-time PCR; type: cell-based, BXPC-3
Hepatitis C virus [4] = test: Antiviral activity against Hepatitis C virus Con1 infected in human lunet cells assessed as inhibition of viral RNA replication after 4 days by luciferase reporter gene assay; type: functional, organism-based, Hepacivirus hominis; settings: 96 h
Outline: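 Genotype 1b Con1 subgenomic replicon cells (ET-lunet, 3,000 cells/well, firefly luciferase ET replicon; clone A, 1,500 cells/well) incubated 4 days with serially diluted compound. Replication read by luciferase luminescence and/or real-time RT-PCR.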

Hepatitis C virus [5] = test: Antiviral activity against Hepatitis C virus assessed as log reduction in viral RNA at 1 uM after 3 weeks; type: functional, Hepacivirus hominis; outline: as §2
Hepatitis C virus [6] = test: Antiviral activity against Hepatitis C virus harboring NS5B polymerase S96T/N142T mutant gene infected in human lunet cells by luciferase-based replicon assay; type: functional, Hepacivirus hominis; outline: as §1
[7] = Cytotoxicity against human HeLaP4 cells; type: cell-based
Hepatitis C virus [8] = test: Selectivity ratio of EC90 for Hepatitis C virus harboring NS5B polymerase S96T mutant gene to EC90 for HCV harboring wild type NS5B polymerase; type: functional, Hepacivirus hominis
CCRF-CEM = test: Cytotoxicity against human CEM cells assessed as effect on ribosome RNA gene level at up to 100 uM after 14 days by quantitative real-time PCR assay; type: cell-based; settings: 336 h
Outline: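 HepG2 or CEM cells incubated 14 days with compound up to 100 μM, ddC as control. Medium and compound replenished on days 7 and 11. Mitochondrial COXII gene and nuclear rDNA measured by multiplex quantitative RT-PCR.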

DNA polymerase beta = DNA polymerase beta (Homo sapiens, UniProt P06746); test: Inhibition of human DNA polymerase beta assessed as incorporation of [alpha-32P]dCTP up to 1mM preincubated for 30 mins by whatman DE81 paper binding assay
Outline: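 Human DNA polymerase β at 18 μg/ml final, in 50 mM Tris pH 7.5, 50 mM NaCl, 5 mM MgCl2, activated calf thymus DNA and 20 μM each dNTP with [α-32P]dCTP. Triphosphate up to 1 mM. 37°C, stopped at 30 min with EDTA. Products quantified by DE81 paper binding; IC50 by nonlinear fit.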

[9] = target: T1, DNA polymerase subunit gamma-1 (Homo sapiens, UniProt P54098); test: Inhibition of human DNA polymerase gamma assessed as incorporation of [alpha-32P]dCTP up to 1mM preincubated for 30 mins by whatman DE81 paper binding assay
T1 sequence (P54098 whole entry): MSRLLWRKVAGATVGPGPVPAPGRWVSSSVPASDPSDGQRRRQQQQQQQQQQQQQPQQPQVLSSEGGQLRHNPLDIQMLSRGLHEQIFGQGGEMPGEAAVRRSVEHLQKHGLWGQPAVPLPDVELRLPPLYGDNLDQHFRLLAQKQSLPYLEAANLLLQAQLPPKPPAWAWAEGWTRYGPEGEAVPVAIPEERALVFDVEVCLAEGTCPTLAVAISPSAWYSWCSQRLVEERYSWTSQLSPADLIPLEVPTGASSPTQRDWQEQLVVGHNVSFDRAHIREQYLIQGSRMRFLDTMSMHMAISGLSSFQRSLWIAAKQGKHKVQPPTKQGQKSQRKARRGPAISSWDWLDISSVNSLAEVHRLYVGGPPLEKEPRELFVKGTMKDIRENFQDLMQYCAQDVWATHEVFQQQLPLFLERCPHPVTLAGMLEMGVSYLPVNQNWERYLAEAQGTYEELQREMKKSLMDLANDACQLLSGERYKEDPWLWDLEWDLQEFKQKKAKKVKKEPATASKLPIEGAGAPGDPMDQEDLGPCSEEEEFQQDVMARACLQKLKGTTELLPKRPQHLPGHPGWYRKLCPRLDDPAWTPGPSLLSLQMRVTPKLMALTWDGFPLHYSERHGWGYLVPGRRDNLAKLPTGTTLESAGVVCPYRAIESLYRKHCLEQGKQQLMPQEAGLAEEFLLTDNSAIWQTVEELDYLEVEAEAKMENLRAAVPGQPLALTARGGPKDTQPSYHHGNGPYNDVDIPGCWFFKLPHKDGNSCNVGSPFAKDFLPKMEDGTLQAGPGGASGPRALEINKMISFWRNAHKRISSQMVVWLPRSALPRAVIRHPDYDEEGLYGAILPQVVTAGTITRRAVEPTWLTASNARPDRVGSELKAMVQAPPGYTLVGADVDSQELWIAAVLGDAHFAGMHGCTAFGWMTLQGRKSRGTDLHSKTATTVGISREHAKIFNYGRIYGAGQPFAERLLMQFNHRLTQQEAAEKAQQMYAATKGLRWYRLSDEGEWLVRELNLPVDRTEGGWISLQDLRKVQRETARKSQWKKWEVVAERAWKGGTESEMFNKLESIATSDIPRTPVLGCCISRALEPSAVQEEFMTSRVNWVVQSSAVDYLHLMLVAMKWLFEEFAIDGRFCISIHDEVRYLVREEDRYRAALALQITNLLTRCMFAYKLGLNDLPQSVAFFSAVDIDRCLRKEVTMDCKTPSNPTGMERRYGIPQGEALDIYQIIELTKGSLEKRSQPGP
Outline: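 Human DNA polymerase α (20 μg/ml) or γ (50 μg/ml) in 50 mM Tris pH 7.5, 50 mM NaCl, activated calf thymus DNA, 20 μM each dNTP, [α-32P]dCTP, 5 mM MgCl2. Nucleotide inhibitor up to 1 mM. 37°C, quenched with EDTA at 30 min. Product measured by DE81 paper binding; IC50 by nonlinear fit.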

SMILES | EC90 (Hepatitis C virus [1]) | FC (Hepatitis C virus [2]) | EC50 (Influenza A virus) | CC50 at 192 h [3] | EC50 (Hepatitis C virus [4]) | EC90 (Hepatitis C virus [4]) | FC (Hepatitis C virus [5]) | EC90 (Hepatitis C virus [6]) | CC50 [7] | Selectivity ratio (Hepatitis C virus [8]) | Activity (CCRF-CEM) | IC50 (DNA polymerase beta) | IC50 [9]
CC(C)OC(=O)[C@H](C)NP(=O)(OC[C@H]1O[C@@H](n2ccc(=O)[nH]c2=O)[C@](C)(F)[C@@H]1O)Oc1ccccc1 (stereo partly drawn) | 0.52 µM | >5 | > 100 µM | > 100 µM | 1.34 µM | 3.81 µM | 4 | 0.39 µM | > 100 µM | 0.66 | Non-toxic | – | –
C[C@@]1(F)[C@H](O)[C@@H](COP(=O)(O)OP(=O)(O)OP(=O)(O)O)O[C@H]1n1ccc(=O)[nH]c1=O [GS-461203] | – | – | – | – | – | – | – | – | – | – | – | > 1000 µM | > 1000 µM
